Reference: ChEMBL document CHEMBL4004830 (J Med Chem, 2017)
Calls of active or inactive are those of the source. The calls are words filed in the database; no cut-off is given here.

Experiments:
MV4-11 [1] = assay: Cell cycle arrest in human MV4-11 cells assessed as accumulation at sub-G1 phase at 0.04 uM after 24 hrs by propidium iodide staining based flow cytometry (reference value: 1.99%); format: functional
MV4-11 [2] = assay: Cell cycle arrest in human MV4-11 cells assessed as accumulation at G1 phase at 0.04 uM after 24 hrs by propidium iodide staining based flow cytometry (reference value: 61.01%); format: functional
MV4-11 [3] = assay: Cell cycle arrest in human MV4-11 cells assessed as accumulation at S phase at 0.04 uM after 24 hrs by propidium iodide staining based flow cytometry (reference value: 19.07%); format: functional
MV4-11 [4] = assay: Cell cycle arrest in human MV4-11 cells assessed as accumulation at S phase at 0.20 uM after 24 hrs by propidium iodide staining based flow cytometry (reference value: 19.07%); format: functional
MV4-11 [5] = assay: Cell cycle arrest in human MV4-11 cells assessed as accumulation at G2/M phase at 0.20 uM after 24 hrs by propidium iodide staining based flow cytometry (reference value: 17.94%); format: functional
MV4-11 [6] = assay: Cell cycle arrest in human MV4-11 cells assessed as accumulation at G1 phase at 0.40 uM after 24 hrs by propidium iodide staining based flow cytometry (reference value: 61.01%); format: functional
MV4-11 [7] = assay: Induction of apoptosis in human MV4-11 cells assessed as necrotic cells at GI50 after 24 hrs by annexin V/propidium iodide staining based flow cytometry (reference value: 0.06%); format: functional
[8] = biological target: Serine/threonine-protein kinase 16 (Homo sapiens) (UniProt O75716); assay: Inhibition of human STK16 (11 to 305 amino acid residues) expressed in bacterial expression system at 1 uM in presence of [gamma-33P]-ATP […]
Chain of Serine/threonine-protein kinase 16 (Homo sapiens) (O75716 whole entry, the tested form may be a part): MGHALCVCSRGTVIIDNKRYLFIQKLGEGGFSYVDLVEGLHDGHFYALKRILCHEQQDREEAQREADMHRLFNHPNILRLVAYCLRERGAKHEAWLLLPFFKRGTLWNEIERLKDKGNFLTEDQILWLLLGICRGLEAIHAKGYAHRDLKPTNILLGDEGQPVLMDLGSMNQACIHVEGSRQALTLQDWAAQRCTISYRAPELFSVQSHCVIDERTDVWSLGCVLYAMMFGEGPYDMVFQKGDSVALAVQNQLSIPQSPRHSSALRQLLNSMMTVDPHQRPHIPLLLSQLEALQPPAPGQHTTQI
Outline: (§1)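 Broad kinome panel of 369 kinases screened at 1 µM test concentration.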

CDK6/cyclin D3 = CDK6/cyclin D3 (Homo sapiens, UniProt Q00534); assay: Inhibition of CDK6/cyclin D3 (unknown origin) in presence of [gamma-33P]-ATP […]; format: protein-complex assay; conditions: read-out: Ki(app)
Chain of CDK6/cyclin D3 (P30281 whole entry): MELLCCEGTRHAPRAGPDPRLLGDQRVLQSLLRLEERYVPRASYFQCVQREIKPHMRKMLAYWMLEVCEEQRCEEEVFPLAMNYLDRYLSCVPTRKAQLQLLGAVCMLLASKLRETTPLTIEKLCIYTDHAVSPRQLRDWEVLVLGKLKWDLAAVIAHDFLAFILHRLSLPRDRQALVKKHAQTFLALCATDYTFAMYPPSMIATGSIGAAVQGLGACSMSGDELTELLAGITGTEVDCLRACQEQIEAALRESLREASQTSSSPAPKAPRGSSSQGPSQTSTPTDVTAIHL
Chain of CDK6/cyclin D3 (Q00534 whole entry): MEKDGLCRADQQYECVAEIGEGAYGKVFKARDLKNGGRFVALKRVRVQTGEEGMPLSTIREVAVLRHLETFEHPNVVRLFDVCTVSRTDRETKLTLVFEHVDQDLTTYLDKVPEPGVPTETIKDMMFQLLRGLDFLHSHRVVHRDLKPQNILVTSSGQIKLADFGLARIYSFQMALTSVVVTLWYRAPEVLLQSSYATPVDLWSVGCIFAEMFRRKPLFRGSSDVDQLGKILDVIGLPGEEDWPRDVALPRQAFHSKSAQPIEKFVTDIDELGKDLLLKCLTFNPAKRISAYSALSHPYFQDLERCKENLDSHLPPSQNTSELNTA

CDK2/Cyclin A2 = CDK2/Cyclin A2 (Homo sapiens, UniProt P24941); assay: Inhibition of CDK2/cyclin A (unknown origin) in presence of [gamma-33P]-ATP […]; format: protein-complex assay; conditions: read-out: Ki(app)
CDK9/cyclin T1 = CDK9/cyclin T1 (Homo sapiens, UniProt P50750); assay: Inhibition of CDK9/cyclin T1 (unknown origin) in presence of [gamma-33P]-ATP […]; format: protein-complex assay; conditions: read-out: Ki(app)
Chain of CDK9/cyclin T1 (O60563 whole entry): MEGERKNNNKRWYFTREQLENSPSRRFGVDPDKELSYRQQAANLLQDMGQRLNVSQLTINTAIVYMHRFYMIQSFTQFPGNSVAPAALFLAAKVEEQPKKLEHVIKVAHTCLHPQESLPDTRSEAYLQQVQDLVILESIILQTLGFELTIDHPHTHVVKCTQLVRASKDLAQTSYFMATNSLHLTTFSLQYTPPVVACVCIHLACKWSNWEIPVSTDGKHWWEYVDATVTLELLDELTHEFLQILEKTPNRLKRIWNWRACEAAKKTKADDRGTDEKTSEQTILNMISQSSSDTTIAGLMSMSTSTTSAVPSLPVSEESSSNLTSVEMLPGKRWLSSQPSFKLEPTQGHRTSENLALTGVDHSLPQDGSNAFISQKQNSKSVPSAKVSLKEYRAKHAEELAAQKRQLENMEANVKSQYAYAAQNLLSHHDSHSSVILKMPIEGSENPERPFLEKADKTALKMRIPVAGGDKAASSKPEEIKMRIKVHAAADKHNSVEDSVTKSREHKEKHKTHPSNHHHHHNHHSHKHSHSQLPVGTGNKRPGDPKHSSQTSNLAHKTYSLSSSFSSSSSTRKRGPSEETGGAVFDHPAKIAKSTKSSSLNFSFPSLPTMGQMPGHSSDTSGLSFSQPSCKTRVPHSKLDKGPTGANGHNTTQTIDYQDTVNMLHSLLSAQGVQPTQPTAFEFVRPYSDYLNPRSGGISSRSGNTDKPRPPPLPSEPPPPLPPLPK
Chain of CDK9/cyclin T1 (P50750 whole entry): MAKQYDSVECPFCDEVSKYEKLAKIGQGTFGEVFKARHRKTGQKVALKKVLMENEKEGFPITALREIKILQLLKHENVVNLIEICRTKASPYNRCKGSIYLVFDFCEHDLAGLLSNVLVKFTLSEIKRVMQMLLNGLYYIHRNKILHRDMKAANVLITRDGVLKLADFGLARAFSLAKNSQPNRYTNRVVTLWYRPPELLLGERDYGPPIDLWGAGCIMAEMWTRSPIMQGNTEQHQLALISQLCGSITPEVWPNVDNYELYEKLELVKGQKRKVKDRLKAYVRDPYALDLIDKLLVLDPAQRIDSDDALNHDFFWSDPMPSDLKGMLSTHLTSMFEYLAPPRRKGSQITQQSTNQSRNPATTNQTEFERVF

[9] = biological target: Cyclin-dependent kinase 4/6 (Homo sapiens) (UniProt P11802+Q00534); assay: Inhibition of CDK4/6 in human MV4-11 cells assessed as reduction in Rb phosphorylation at Ser780 after 12 to 24 hrs by Western blot analysis; format: cell-based
Chain of Cyclin-dependent kinase 4/6 (Homo sapiens) (P11802 whole entry, looked up): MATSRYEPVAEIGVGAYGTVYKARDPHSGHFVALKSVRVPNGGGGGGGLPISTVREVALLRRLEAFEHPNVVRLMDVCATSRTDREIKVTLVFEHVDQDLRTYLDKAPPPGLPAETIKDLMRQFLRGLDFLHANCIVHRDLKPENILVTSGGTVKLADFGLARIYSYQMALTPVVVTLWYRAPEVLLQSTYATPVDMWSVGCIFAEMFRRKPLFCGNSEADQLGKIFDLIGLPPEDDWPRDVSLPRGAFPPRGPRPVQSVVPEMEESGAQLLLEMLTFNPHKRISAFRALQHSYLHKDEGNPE
Chain of Cyclin-dependent kinase 4/6 (Homo sapiens) (Q00534 whole entry, looked up): as the sequence (Q00534 whole entry) above
Outline: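 MV4-11 cells treated 12 or 24 h across a dose series; Rb phospho-Ser780 detected by Western blot with β-actin as loading control; two independent experiments.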

Cytochrome P450 2D6 = Cytochrome P450 2D6 (Homo sapiens, UniProt P10635); assay: Inhibition of CYP2D6 in human liver microsomes using dextromethorphan as substrate in presence of NADPH; format: ADME
Chain of Cytochrome P450 2D6 (P10635 whole entry, canonical isoform): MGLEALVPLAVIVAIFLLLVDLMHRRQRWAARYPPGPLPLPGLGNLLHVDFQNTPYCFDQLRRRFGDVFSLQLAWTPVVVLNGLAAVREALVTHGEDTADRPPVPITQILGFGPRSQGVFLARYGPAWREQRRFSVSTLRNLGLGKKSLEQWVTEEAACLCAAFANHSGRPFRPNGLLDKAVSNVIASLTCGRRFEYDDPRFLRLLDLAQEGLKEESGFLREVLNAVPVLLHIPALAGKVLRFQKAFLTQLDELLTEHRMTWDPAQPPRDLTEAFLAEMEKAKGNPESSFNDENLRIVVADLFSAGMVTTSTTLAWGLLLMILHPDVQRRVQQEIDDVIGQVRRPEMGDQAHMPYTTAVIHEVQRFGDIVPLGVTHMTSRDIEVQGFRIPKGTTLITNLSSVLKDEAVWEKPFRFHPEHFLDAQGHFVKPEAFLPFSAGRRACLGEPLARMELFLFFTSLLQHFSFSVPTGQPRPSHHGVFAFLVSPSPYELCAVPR
Outline: (§2)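 Human liver microsomes with NADPH and isoform-specific probe substrate (midazolam CYP3A4, dextromethorphan CYP2D6, ethoxyresorufin CYP1A, tolbutamide CYP2C9, mephenytoin CYP2C19); IC50 reported in µM.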

Cytochrome P450 2C9 = Cytochrome P450 2C9 (Homo sapiens, UniProt P11712); assay: Inhibition of CYP2C9 in human liver microsomes using tolbutamide as substrate in presence of NADPH; format: ADME; outline: as §2
Chain of Cytochrome P450 2C9 (P11712 whole entry): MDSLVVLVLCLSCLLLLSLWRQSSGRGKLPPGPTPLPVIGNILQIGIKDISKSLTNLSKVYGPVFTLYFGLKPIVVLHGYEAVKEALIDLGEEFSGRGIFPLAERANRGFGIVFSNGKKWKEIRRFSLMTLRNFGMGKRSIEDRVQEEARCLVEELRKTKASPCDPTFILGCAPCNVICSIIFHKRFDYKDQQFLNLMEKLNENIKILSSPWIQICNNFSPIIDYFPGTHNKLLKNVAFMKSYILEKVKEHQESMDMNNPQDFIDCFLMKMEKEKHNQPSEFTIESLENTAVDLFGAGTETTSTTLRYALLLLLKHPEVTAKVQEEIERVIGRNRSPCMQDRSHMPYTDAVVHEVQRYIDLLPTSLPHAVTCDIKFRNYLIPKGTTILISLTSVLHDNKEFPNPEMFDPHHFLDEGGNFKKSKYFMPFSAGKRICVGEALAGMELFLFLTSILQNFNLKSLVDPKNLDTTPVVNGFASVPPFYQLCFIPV

[10] = Octanol/aqueous buffer partition co-efficient, log D of the compound at pH 7.4 by shake-flask method; format: physicochemical
[11] = Apparent permeability co-efficient from apical to basolateral side in human Caco2 cells; format: ADME, cell-based; conditions: Caco-2
Outline: (§3)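 Caco-2 monolayer assay measuring the apparent permeability coefficient (P_app, 10^-6 cm/s) in the A→B and B→A directions. Efflux ratio is the mean P_app B-A divided by the mean P_app A-B.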

[12] = Apparent permeability co-efficient from basolateral to apical side in human Caco2 cells; format: ADME, cell-based; conditions: Caco-2; outline: as §3
[13] = Volume of distribution at steady state in albino Wistar rat at 5 mg/kg, iv up to 24 hrs by LC-MS/MS analysis; format: ADME, organism-based; conditions: in vivo, read-out: Vdss
Outline: (§4)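 Single-dose pharmacokinetics in male animals: albino Wistar rats given 5 mg/kg IV or 20 mg/kg PO, and BALB/c mice given 2 mg/kg IV or 10 mg/kg PO.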

[14] = Clearance in albino Wistar rat at 5 mg/kg, iv up to 24 hrs by LC-MS/MS analysis; format: ADME, organism-based; conditions: in vivo
[15] = AUC (0 to t) in albino Wistar rat at 20 mg/kg administered via oral gavage measured up to 24 hrs by LC-MS/MS analysis; format: ADME, organism-based; set-up: dose 20 mg/kg, time < 24 hr, route oral; conditions: in vivo
[16] = Tmax in albino Wistar rat at 20 mg/kg administered via oral gavage measured up to 24 hrs by LC-MS/MS analysis; format: ADME, organism-based; conditions: in vivo; outline: as §4
[17] = Oral bioavailability in albino Wistar rat at 20 mg/kg measured up to 24 hrs by LC-MS/MS analysis; format: ADME, organism-based; conditions: in vivo; outline: as §4
[18] = Volume of distribution at steady state in BALB/c mouse at 2 mg/kg, iv up to 24 hrs by LC-MS/MS analysis; format: ADME, organism-based; conditions: in vivo, read-out: Vdss; outline: as §4
[19] = AUC (0 to t) in BALB/c mouse at 2 mg/kg, iv up to 24 hrs by LC-MS/MS analysis; format: ADME, organism-based; set-up: dose 2 mg/kg, time < 24 hr, route intravenous; conditions: in vivo
[20] = Tmax in BALB/c mouse at 10 mg/kg administered via oral gavage measured up to 24 hrs by LC-MS/MS analysis; format: ADME, organism-based; conditions: in vivo; outline: as §4
[21] = Oral bioavailability in BALB/c mouse at 10 mg/kg measured up to 24 hrs by LC-MS/MS analysis; format: ADME, organism-based; conditions: in vivo; outline: as §4
[22] = Half life in BALB/c mouse at 10 mg/kg administered via oral gavage measured up to 24 hrs by LC-MS/MS analysis; format: ADME, organism-based; conditions: in vivo
Outline: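 Single-dose pharmacokinetics in male BALB/c mice, 2 mg/kg IV or 10 mg/kg PO.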

Mus musculus [23] = assay: Toxicity in nude BALB/c mouse assessed as body weight loss at 20 to 100 mg/kg, po qd measured up to 14 days post dose; format: organism-based; conditions: in vivo, 336 h
Mus musculus [24] = assay: Toxicity in nude BALB/c mouse assessed as overt toxicity at 20 to 100 mg/kg, po qd measured up to 14 days post dose; format: organism-based; conditions: in vivo, 336 h
MV4-11 [25] = assay: Antitumor activity against human MV4-11 cells xenografted in nude BALB/c mouse assessed as median survival time at 100 mg/kg, po qd administered for 33 consecutive days and left untreated for another 50 days (reference value: 33 days); format: functional
Mus musculus [26] = assay: Toxicity in nude BALB/c mouse xenografted with human MV4-11 cells assessed as body weight loss at 100 mg/kg, po qd for 33 consecutive days and left untreated for another 50 days; format: organism-based; conditions: in vivo, 1200 h
Mus musculus [27] = assay: Toxicity in nude BALB/c mouse xenografted with human MV4-11 cells assessed as overt toxicity at 100 mg/kg, po qd for 33 consecutive days and left untreated for another 50 days; format: organism-based; conditions: in vivo, 1200 h
[28] = biological target: Dual specificity tyrosine-phosphorylation-regulated kinase 3 (Homo sapiens) (UniProt O43781); assay: Inhibition of DYRK3 (unknown origin) at 1 uM in presence of [gamma-33P]-ATP […]; outline: as §1
Chain of Dual specificity tyrosine-phosphorylation-regulated kinase 3 (Homo sapiens) (O43781 whole entry): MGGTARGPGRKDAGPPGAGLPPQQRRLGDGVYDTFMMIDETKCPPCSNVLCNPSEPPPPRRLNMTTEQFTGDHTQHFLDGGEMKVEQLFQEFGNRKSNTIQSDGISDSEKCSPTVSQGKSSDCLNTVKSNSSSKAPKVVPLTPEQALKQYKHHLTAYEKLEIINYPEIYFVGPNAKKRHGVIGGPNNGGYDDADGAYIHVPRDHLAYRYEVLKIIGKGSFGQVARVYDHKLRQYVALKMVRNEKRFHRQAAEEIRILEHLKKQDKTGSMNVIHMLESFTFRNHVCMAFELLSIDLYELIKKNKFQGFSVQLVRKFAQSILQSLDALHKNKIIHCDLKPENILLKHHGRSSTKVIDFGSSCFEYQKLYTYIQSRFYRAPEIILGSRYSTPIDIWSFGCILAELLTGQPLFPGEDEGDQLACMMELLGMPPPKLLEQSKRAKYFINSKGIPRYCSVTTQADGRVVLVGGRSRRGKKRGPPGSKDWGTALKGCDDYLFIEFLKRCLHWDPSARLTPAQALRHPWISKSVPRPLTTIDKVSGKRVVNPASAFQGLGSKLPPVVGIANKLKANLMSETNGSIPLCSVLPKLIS

CC(=O)c1c(C)c2cnc(Nc3ccc(N4CCNCC4)cn3)nc2n(C2CCCC2)c1=O [PALBOCICLIB]
Activity (MV4-11 [1]): 2.66%
Activity (MV4-11 [2]): 68.17%
Activity (MV4-11 [3]): 15.52%
Activity (MV4-11 [4]): 9.33%
Activity (MV4-11 [5]): 5.74%
Activity (MV4-11 [6]): 85.35%
Activity (MV4-11 [7]): 0.17%

Cc1nc(NC2CCCC2)sc1-c1ccnc(Nc2ccc(N3CCOCC3)cn2)n1
inhibition [8]: Active
Ki (CDK6/cyclin D3): 0.03 µM
Ki (CDK2/Cyclin A2): 4.68 µM
Ki (CDK9/cyclin T1): > 5 µM
inhibition [9]: Dose-dependent effect
Activity (MV4-11 [7]): 0.06%
IC50 (Cytochrome P450 2D6): > 25 µM
IC50 (Cytochrome P450 2C9): > 25 µM
logD [10]: 4.4
Papp A→B [11]: 10.1 ×10⁻⁶ cm/s
Papp B→A [12]: 3.98 ×10⁻⁶ cm/s
Vd [13]: 1.5 L/kg
clearance [14]: 11.8 mL/min/kg
AUC(0-t) at 24 h [15]: 15.9 µM·h
Tmax [16]: 3.7 h
bioavailability [17]: 25.1 to 27%
Vd [18]: 5.6 L/kg
AUC(0-t) at 24 h [19]: 1.2 µM·h
Tmax [20]: 2 h
bioavailability [21]: 100%
half-life [22]: 5 h
Activity (Mus musculus [23]): Non-Toxic
Activity (Mus musculus [24]): Non-Toxic
MST (MV4-11 [25]): 55 days
Activity (Mus musculus [26]): Non-Toxic
Activity (Mus musculus [27]): Non-Toxic
inhibition [28]: Active
